Molecules are shown by their SMILES. Among all 360,000 compounds or so, about 1,700 (0.47%) were called active. What follows is part of a selection rich in actives, with near analogues and random picks from the rest. Unmarked numbers belong to inactive results.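 The calls were made as follows: active = inhibition above its plate's cutoff, the mean of tested wells on that plate plus 3 SD (cut at about 29% in these data); inactive = the rest.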

These results are taken from PubChem BioAssay AID540295 (The Scripps Research Institute Molecular Screening Center, 2011).

Chain of Melanocortin receptor 4 (Homo sapiens) (P32245 whole entry, looked up): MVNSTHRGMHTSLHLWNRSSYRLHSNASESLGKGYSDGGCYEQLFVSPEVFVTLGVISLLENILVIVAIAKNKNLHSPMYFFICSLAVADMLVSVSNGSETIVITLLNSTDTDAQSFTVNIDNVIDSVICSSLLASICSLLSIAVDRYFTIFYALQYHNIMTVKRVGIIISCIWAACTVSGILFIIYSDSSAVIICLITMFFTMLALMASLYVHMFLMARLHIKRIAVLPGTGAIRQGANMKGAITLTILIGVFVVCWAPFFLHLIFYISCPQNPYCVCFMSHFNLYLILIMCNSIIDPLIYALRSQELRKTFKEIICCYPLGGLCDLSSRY

In this test the target is Melanocortin receptor 4 (Homo sapiens) (UniProt P32245). Description: blockers of MC4R Gs-cAMP response – cell-based, TR-FRET, antagonist arm of biased-ligand search, primary screen (AID 540295).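 Also: 0% = Melanotan II alone and 100% = Melanotan II plus saturating MCL0020.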 The note with it: MC4R-expressing cells, MTII-stimulated cAMP, LANCE TR-FRET; at 6.5 µM; hits give high values. The essentials:
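system = U2OS cells with stable human MC4R expression | also added = Melanotan II challenge after compound preincubation | dosing = one concentration, 6.5 µM nominal | incubation = compound 30 min, challenge 1 h, detection 1 h | measured by = TR-FRET with Eu-cAMP and labeled anti-cAMP, 671 nm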
A general note: Time-resolved FRET reads energy transfer from a long-lived donor to a nearby acceptor.
As a reminder, the inhibition is the relative decrease from the control value, in per cent. For the compound `C=C(C)Cn1c(N2CCCC2)nc2c1c(=O)[nH]c(=O)n2C`, the inhibition was -7.2%.
Under `Cc1cccc(-c2nc3c(c(SCC(=O)N4CCOCC4)n2)CCCC3)c1` stands 3.91%; under `COc1ccc(NC(=O)/C(Cl)=C(/Cl)S(=O)Cc2ccc(C)cc2)cn1` (configuration not stated), 57.8% (active).
For `Cc1cc(=O)oc2c3c(cc(OCC(=O)NCc4ccccn4)c12)OC(C)(C)CC3`, the inhibition was -0.73%.
Under `Cc1ccc(S(=O)(=O)NC(C(=O)N2CCOCCOCCOCCOCC2)c2ccccc2)cc1` (configuration not stated) stands -0.07%.
In the case of `COC(=O)[C@@H](Cc1ccccc1)NC(=O)NCCc1ccccc1`, the inhibition was 23.7%.
Under `CCOc1ccc(Nc2nc(Cl)nc(N3CCN(c4ccc(OC)cc4)CC3)n2)cc1` stands 29.1% (active).
Under `COC(=O)c1sc(NC(=O)COC(=O)C2CCC2)c(C(=O)OC)c1C` stands 3.01%; under `COC(=O)[C@H](C)[C@H]1C[C@]1(C)[C@H](NC(=O)OCc1ccccc1)c1ccccc1`, 5.83%; under `COC(=O)[C@]1(CC(C)C)N[C@H](c2ccc(SC3CCCCC3)cc2)[C@@H]2C(=O)N(C)C(=O)[C@@H]21`, 4.32%.
The result for `COc1ccc(-c2ccc(CCC(=O)O)n2-c2ccc(O)cc2)cc1` reads 1%; that for `COc1ccc(/C=N/OCC(=O)N(Cc2ccccc2)c2ccccc2C(=O)O)cc1`, 32.2% (active).
As for `Cc1ccc([N+](=O)[O-])cc1S(=O)(=O)N1CCCN(C)CC1`, the inhibition was -8.59%.
Under `CC(CCc1ccccc1)NC(=O)c1cnc(Cl)c(Cl)c1` (configuration not stated) stands 9.38%; under `CC(=O)Nc1ccc(Sc2ccccc2C(=O)N2CCCC2)cn1`, 32% (active).
The result for `Cc1ccc(C)c(NC(CC(=O)c2ccccc2)C(=O)OCC(=O)c2cccs2)c1` (configuration not stated) reads -0.53%; that for `Cc1oc2cc(Br)c(O)c(Br)c2c1C(=O)c1ccccc1`, 0.99%; that for `Brc1ccc(CN2CC[C@H]3C=CCc4cccc(c43)C2)cc1`, 11.3%.
The result for `Cc1nc2ccccc2c(=O)n1NC(=O)c1ccc(Cl)c([N+](=O)[O-])c1` reads 49% (active).
Turning to `Cc1nc(N2CCN(c3ccccn3)CC2)c2c(C)c(C(=O)Nc3ccc(F)c(Cl)c3)sc2n1`, the inhibition is 5.05%.
The result for `CC(=O)C1(C)N(O)C(C)(C)C(c2cccs2)=[N+]1[O-]` (configuration not stated) reads -4.35%; that for `CC(=O)c1ccc(S(=O)(=O)Nc2ccc(-c3ccc4nncn4n3)cc2)cc1`, 4.19%; that for `CC(C)N(c1ccccc1)c1ncnc(NCCC(=O)O)c1[N+](=O)[O-]`, 9.58%.
Under `COc1ccc(CSc2nc(N3CCOCC3)c3c(c2C#N)CC(C)(C)OC3)cc1` stands 19%.
The result for `CCNC(=O)CCc1nc(-c2ccc(C(C)(C)C)cc2)no1` reads 9.83%; that for `O=C1C(Cl)=C(Oc2ccccc2)C(=O)c2ccccc21`, 93.5% (active).
As to `Cc1ccc(NC(=O)COC(=O)C2CC2)cc1S(=O)(=O)N1CCOCC1`, the inhibition was 5.97%.
